The text below walks through data of ChEMBL document CHEMBL1122368, “Synthesis and antihypertensive activity of some new quinazoline derivatives” (1983).

Experiment [1] has as its system Rattus norvegicus. The experiment can be described thus: Hypotensive activity in anesthetized rats, dose that produced a 30% fall in mean blood pressure. It counts as functional. Put shortly:
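Normotensive rats under urethane anaesthesia, arterial pressure recorded, femoral vein cannulated. Dosing iv in rising doses (0.01, 0.1, 1, 10 μmol/kg) at 30-min intervals, 1 mL/kg over 2 min; solvent-treated controls. Colonic temperature held at 38.0 ± 0.3 °C. Effect read at its maximum, 1–5 min after injection. ED30 is the dose (μmol/kg) giving a 30% fall in mean blood pressure.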

For experiment [2], the system named is Rattus norvegicus. The experiment can be described thus: Antihypertensive activity as fall in systolic blood pressure after 3 hr of 10 uM/kg po dosing in Spontaneously hypertensive rats. The class given is functional, Artery. Put shortly: (§1)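 Conscious spontaneously hypertensive rats dosed by gavage, about 1 mL/rat. Systolic pressure recorded by tail-cuff after warming the rats 30 min at 36 °C. Fall in systolic BP (mmHg) read versus control values; listed values are significant decreases (p ≤ 0.05), otherwise marked NS. Baseline systolic pressure 175–190 mmHg across experiments.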

Experiment [3] relates to Rattus norvegicus. The experiment can be described thus: Antihypertensive activity as fall in systolic blood pressure after 5 h of 1 umol/kg po dosing in Spontaneously hypertensive rats;NS means nonsignificant change in blood pressure. To be noted: Artery. The class given is functional, organism-based. Put shortly:
as §1

For experiment [4], the system named is Rattus norvegicus. The experiment can be described thus: Antihypertensive activity as fall in systolic blood pressure after 5 hr of 10 uM/kg po dosing in Spontaneously hypertensive rats. It counts as functional, Artery. A digest of the protocol: as §1
Experiment [5] concerns Rattus norvegicus. The experiment is described as follows: Hypotensive activity in anesthetized rats, dose that produced a 30% fall in mean blood pressure after 30 minutes. It counts as functional. Put shortly:
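Normotensive rats under urethane anaesthesia, arterial pressure recorded, femoral vein cannulated. Dosing iv in rising doses (0.01, 0.1, 1, 10 μmol/kg) at 30-min intervals, 1 mL/kg over 2 min; solvent controls; colonic temperature 38.0 ± 0.3 °C. Fall in pressure read 30 min after injection. ED30 is the dose (μmol/kg) giving a 30% fall in mean blood pressure.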

Experiment [6] has as its system Rattus norvegicus. The experiment can be described thus: Antihypertensive activity as fall in systolic blood pressure after 3 hr of 1 umol/kg po dosing in Spontaneously hypertensive rats. It counts as functional, Artery. A digest of the protocol:
as §1

For experiment [7], the system named is Rattus norvegicus. The experiment can be described thus: Antihypertensive activity as fall in systolic blood pressure after 1 h of 1 umol/kg po dosing in Spontaneously hypertensive rats. It counts as functional, Artery. A digest of the protocol: as §1
Experiment [8] relates to Rattus norvegicus. The experiment is described as follows: Antihypertensive activity as fall in systolic blood pressure after 1 hr of 10 uM/kg po dosing in Spontaneously hypertensive rats. The class given is functional, Artery. A digest of the protocol: as §1
Experiment [9] concerns Rattus norvegicus. The experiment is described as follows: Antihypertensive activity as fall in systolic blood pressure after 3 hr of 100 umol/kg po dosing in Spontaneously hypertensive rats. It counts as functional, Artery. A digest of the protocol: as §1
Experiment [10] relates to Rattus norvegicus. The experiment can be described thus: Antihypertensive activity as fall in systolic blood pressure after 1 hr of 1 uM/kg po dosing in Spontaneously hypertensive rats. It counts as functional, Artery. Put shortly: as §1
In experiment [11] the test system is Rattus norvegicus. The experiment is described as follows: Antihypertensive activity as fall in systolic blood pressure after 5 h of 100 umol/kg po dosing in Spontaneously hypertensive rats. It counts as functional, Artery. Put shortly: as §1
Experiment [12] relates to Rattus norvegicus. The experiment is described as follows: Antihypertensive activity as fall in systolic blood pressure after 3 hr of 1 uM/kg po dosing in Spontaneously hypertensive rats. It counts as functional, Artery. Put shortly:
as §1

The test system of experiment [13] is Rattus norvegicus. The experiment is described as follows: Antihypertensive activity as fall in systolic blood pressure after 5 hr of 1 uM/kg po dosing in Spontaneously hypertensive rats. It counts as functional, Artery. Put shortly: as §1
Experiment [14] deals with Rattus norvegicus. The experiment can be described thus: Antihypertensive activity as fall in systolic blood pressure after 1 h of 100 umol/kg po dosing in Spontaneously hypertensive rats. The class given is functional, Artery. Put shortly:
as §1

The test system of experiment [15] is Rattus norvegicus. The experiment is described as follows: Antihypertensive activity as fall in systolic blood pressure after 3 hr of 1 umol/kg po dosing in Spontaneously hypertensive rats;NS means nonsignificant change in blood pressure. The class given is functional, organism-based. To be noted: Artery. A digest of the protocol:
as §1

For experiment [16], the system named is Rattus norvegicus. The experiment can be described thus: Antihypertensive activity as fall in systolic blood pressure after 1 hr of 100 umol/kg po dosing in Spontaneously hypertensive rats. It counts as functional, Artery. A digest of the protocol: as §1
The subject of experiment [17] is Rattus norvegicus. The experiment is described as follows: Antihypertensive activity as fall in systolic blood pressure after 3 h of 100 umol/kg po dosing in Spontaneously hypertensive rats. The class given is functional, Artery. A digest of the protocol:
as §1

In the case of `CCOC(=O)C1CCCN(c2nc(N)c3cc(OC)c(OC)cc3n2)C1.Cl` (stereo in doubt; 6cc), the ED30 with Rattus norvegicus [1] worked out at 0.2 µM/kg.
As to `CCCCC(=O)C1CCN(c2nc(N)c3cc(OC)c(OC)cc3n2)CC1.Cl`, the “Decrease in SBP” value in the experiment on Rattus norvegicus [2] is 36 mmHg; in the experiment on Rattus norvegicus [3], “Not significant”; in the experiment with Rattus norvegicus [4] it was 27 mmHg; in the experiment on Rattus norvegicus [6] it was 14 mmHg; with Rattus norvegicus [7], 13 mmHg; with Rattus norvegicus [8], 40 mmHg. Also, the ED30 with Rattus norvegicus [5] amounted to 0.06 µM/kg; in the experiment on Rattus norvegicus [1], 0.03 µM/kg.
Consider `COc1cc2nc(N3CCC(C(N)=O)CC3)nc(N)c2cc1OC.Cl`, for which the values for the ED30 with Rattus norvegicus [5] and with Rattus norvegicus [1] were 0.8 µM/kg and 0.1 µM/kg, respectively.
For `COc1cc2nc(N3CCC(C(=O)NC(C)(C)C)CC3)nc(N)c2cc1OC.Cl`, the results for the ED30 in the experiment on Rattus norvegicus [5] and in the experiment with Rattus norvegicus [1] were 1 µM/kg and 0.08 µM/kg, respectively.
For `COc1cc2nc(N3CCN(C(=O)c4ccco4)CC3)nc(N)c2cc1OC` [PRAZOSIN], the “Decrease in SBP” value in the experiment on Rattus norvegicus [2] is 36 mmHg; in the experiment with Rattus norvegicus [9] it was 30 mmHg; in the experiment on Rattus norvegicus [10], 29 mmHg; in the experiment with Rattus norvegicus [11] it was 26 mmHg; in the experiment on Rattus norvegicus [4], 34 mmHg; with Rattus norvegicus [12], 30 mmHg. For the same compound, the “Decrease in SBP” value in the experiment on Rattus norvegicus [13] is listed as 26 mmHg; in the experiment on Rattus norvegicus [14] it was 38 mmHg; in the experiment on Rattus norvegicus [8], 38 mmHg. The ED30 was found to be 0.03 µM/kg in the experiment on Rattus norvegicus [5] and 0.01 µM/kg in the experiment with Rattus norvegicus [1].
On to `COc1cc2nc(N3CCC(C(=O)N4CCCCCC4)CC3)nc(N)c2cc1OC.Cl`, for which the ED30 with Rattus norvegicus [5] worked out at 0.05 µM/kg; in the experiment on Rattus norvegicus [1], 0.01 µM/kg.
As to `COc1cc2nc(N3CCCC(C(=O)N4CCCC4)C3)nc(N)c2cc1OC.Cl` (stereo in doubt; 6ii), the results for the ED30 with Rattus norvegicus [5] and with Rattus norvegicus [1] were 15 µM/kg and 10 µM/kg, respectively.
In the case of `COc1cc2nc(N3CCC(C(=O)OCC(C)(C)C)CC3)nc(N)c2cc1OC.Cl`, the ED30 in the experiment with Rattus norvegicus [5] stood at 2 µM/kg; with Rattus norvegicus [1] it was 0.03 µM/kg.
Consider `CCC(=O)C1CCN(c2nc(N)c3cc(OC)c(OC)cc3n2)CC1.Cl`, for which the ED30 in the experiment on Rattus norvegicus [5] was 30 µM/kg; with Rattus norvegicus [1], 5 µM/kg.
In the case of `COc1cc2nc(N3CCC(C(=O)N4CCCCCCC4)CC3)nc(N)c2cc1OC.Cl`, the “Decrease in SBP” value in the experiment with Rattus norvegicus [15] is “Not significant”; with Rattus norvegicus [2] it was 29 mmHg; with Rattus norvegicus [11], 83 mmHg; in the experiment with Rattus norvegicus [3], “Not significant”; with Rattus norvegicus [4] it was 26 mmHg; in the experiment with Rattus norvegicus [16], 52 mmHg. Further, the “Decrease in SBP” value with Rattus norvegicus [17] is listed as 66 mmHg; in the experiment with Rattus norvegicus [7], 11 mmHg; in the experiment on Rattus norvegicus [8], 29 mmHg. The ED30 with Rattus norvegicus [5] worked out at 0.05 µM/kg; with Rattus norvegicus [1], 0.02 µM/kg.
Consider `CCOC(=O)C1CCCN(c2nc(N)c3cc(OC)c(OC)cc3n2)C1.Cl` (stereo in doubt; 6c), for which the ED30 is 20 µM/kg with Rattus norvegicus [5] and 0.8 µM/kg in the experiment on Rattus norvegicus [1].
As for `COc1cc2nc(N3CCC(C(=O)N4CCC4)CC3)nc(N)c2cc1OC.Cl`, the ED30 in the experiment with Rattus norvegicus [5] stood at 0.4 µM/kg; with Rattus norvegicus [1], 0.07 µM/kg.
For the compound `COc1cc2nc(N3CCC(C(=O)N4CCCCC4)CC3)nc(N)c2cc1OC.Cl`, the ED30 in the experiment with Rattus norvegicus [5] amounted to 0.08 µM/kg; in the experiment with Rattus norvegicus [1], 0.02 µM/kg.
Take `COc1cc2nc(N3CCC(C(=O)N4C(C)CCCC4C)CC3)nc(N)c2cc1OC.Cl` (stereo unspecified): the ED30 turned out to be 0.2 µM/kg with Rattus norvegicus [5] and 0.08 µM/kg in the experiment on Rattus norvegicus [1].
